Assay results taken from ChEMBL document CHEMBL3997766, “Synthesis and pre-clinical studies of new amino-acid ester thiazolide prodrugs” (Eur J Med Chem, 2017).
Each block holds one molecule with its values, some of them ahead of it.

Experiments:
Rattus norvegicus [1] = experiment: Drug level in Sprague-Dawley rat treated with RM5064 at 6.4 mg/kg, iv measured at 0.25 to 1 hrs post dose; format: ADME, organism-based; conditions: in vivo
Rattus norvegicus [2] = experiment: Drug level in Sprague-Dawley rat treated with RM5038 at 6.4 mg/kg, iv measured at 0.25 to 1 hrs post dose; format: ADME, organism-based; conditions: in vivo
[3] = Drug excretion in po dosed human urine; format: ADME, organism-based; conditions: read-out: Drug excretion
Rattus norvegicus [4] = experiment: Cmax in Sprague-Dawley rat assessed as tizoxanide-glucuronide level in plasma at 30 mg/kg, po administered as single dose; format: ADME, organism-based; set-up: dose 30 mg/kg, route oral; conditions: in vivo
Procedure, shortened: (§1)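 Rats in groups of three received one compound as a single oral dose (30 mg/kg) or a single intravenous injection (6 mg/kg), with four compounds studied separately. Serial blood samples were drawn at 5, 10, 15 and 30 min and at 1, 2, 4, 8, 23 and 24 h post-dose. Plasma parent drug and metabolites were quantified and PK parameters were derived.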

Rattus norvegicus [5] = experiment: Tmax in male Sprague-Dawley rat assessed as Tizoxanide-glucuronide level in plasma at 6 mg/kg, iv administered as single dose; format: ADME, organism-based; conditions: in vivo
Procedure, shortened: (§2)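 Plasma tizoxanide and tizoxanide glucuronide were measured and PK parameters derived. AUCs were dose-corrected to 30 mg/kg for bioavailability.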

Rattus norvegicus [6] = experiment: AUC (0 to t) in Sprague-Dawley rat assessed as Tizoxanide level in plasma at 6 mg/kg, iv administered as single dose; format: ADME, organism-based; conditions: in vivo; procedure, shortened: as §2
Rattus norvegicus [7] = experiment: Elimination half life in Sprague-Dawley rat assessed as Tizoxanide level in plasma at 6 mg/kg, iv administered as single dose; format: ADME, organism-based; conditions: in vivo; procedure, shortened: as §2
Rattus norvegicus [8] = experiment: AUC (0 to t) in Sprague-Dawley rat assessed as Tizoxanide level at 30 mg/kg, po administered as single dose; format: ADME, organism-based; conditions: in vivo; procedure, shortened: as §2
Rattus norvegicus [9] = experiment: Tmax in female Sprague-Dawley rat assessed as Tizoxanide-glucuronide level in plasma at 6 mg/kg, iv administered as single dose; format: ADME, organism-based; conditions: in vivo; procedure, shortened: as §2
Rattus norvegicus [10] = experiment: Cmax in Sprague-Dawley rat assessed as Tizoxanide-glucuronide level in plasma at 6 mg/kg, iv administered as single dose; format: ADME, organism-based; set-up: dose 6 mg/kg, route intravenous; conditions: in vivo; procedure, shortened: as §1
Plasma [11] = experiment: Drug metabolism in Sprague-Dawley rat assessed as tizoxanide-glucuronide formation in plasma at 30 mg/kg, po administered as single dose measured after 5 mins; format: ADME, organism-based; conditions: in vivo; procedure, shortened: as §2
Rattus norvegicus [12] = experiment: AUC (0 to t) in male Sprague-Dawley rat assessed as Tizoxanide-glucuronide level in plasma at 6 mg/kg, iv administered as single dose; format: ADME, organism-based; conditions: in vivo; procedure, shortened: as §2
Rattus norvegicus [13] = experiment: Cmax in Sprague-Dawley rat assessed as Tizoxanide level in plasma at 6 mg/kg, iv administered as single dose; format: ADME, organism-based; set-up: dose 6 mg/kg, route intravenous; conditions: in vivo; procedure, shortened: as §1
Rattus norvegicus [14] = experiment: Tmax in female Sprague-Dawley rat assessed as tizoxanide-glucuronide level in plasma at 30 mg/kg, po administered as single dose; format: ADME, organism-based; conditions: in vivo; procedure, shortened: as §2
Rattus norvegicus [15] = experiment: Tmax in male Sprague-Dawley rat assessed as Tizoxanide level in plasma at 30 mg/kg, po; format: ADME, organism-based; conditions: in vivo; procedure, shortened: as §2
Rattus norvegicus [16] = experiment: Tmax in male Sprague-Dawley rat assessed as tizoxanide-glucuronide level in plasma at 30 mg/kg, po administered as single dose; format: ADME, organism-based; conditions: in vivo; procedure, shortened: as §2
Rattus norvegicus [17] = experiment: Cmax in Sprague-Dawley rat assessed as Tizoxanide level in plasma at 30 mg/kg, po administered as single dose; format: ADME, organism-based; set-up: dose 30 mg/kg, route oral; conditions: in vivo; procedure, shortened: as §1
Rattus norvegicus [18] = experiment: AUC (0 to t) in Sprague-Dawley rat assessed as tizoxanide-glucuronide level in plasma at 30 mg/kg, po administered as single dose; format: ADME, organism-based; conditions: in vivo; procedure, shortened: as §2
[19] = Drug excretion in po dosed human faeces; format: ADME, organism-based, Feces; conditions: read-out: Drug excretion
[20] = Oral bioavailability in human; format: ADME, organism-based; conditions: in vivo
Rattus norvegicus [21] = experiment: Tmax in female Sprague-Dawley rat assessed as Tizoxanide level in plasma at 30 mg/kg, po; format: ADME, organism-based; conditions: in vivo; procedure, shortened: as §2
Plasma [22] = experiment: Drug level in Sprague-Dawley rat plasma treated with RM5064 at 30 mg/kg, po administered as single dose; format: ADME, organism-based; conditions: in vivo; procedure, shortened: as §1
Plasma [23] = experiment: Drug level in Sprague-Dawley rat plasma treated with RM5038 at 6 mg/kg, iv administered as single dose; format: ADME, organism-based; conditions: in vivo; procedure, shortened: as §1
[24] = Prodrug activation at room temperature after 3 weeks assessed as tizoxanide formation by NMR method

- Drug metabolism (Rattus norvegicus [1]): Metabolite_Detected
- Drug metabolism (Rattus norvegicus [2]): Metabolite_Detected
Structure (SMILES): O=C(Nc1ncc(Cl)s1)c1ccccc1O

Structure (SMILES): CC(=O)Oc1ccccc1C(=O)Nc1ncc([N+](=O)[O-])s1 [NITAZOXANIDE]
- dose excreted [3]: 33%
- Cmax (Rattus norvegicus [4]): 4620 ng/mL
- Tmax (Rattus norvegicus [5]): 24 min
- AUCt (Rattus norvegicus [6]): 14100 ng·h/mL
- beta t1/2 (Rattus norvegicus [7]): 12 min
- AUCt (Rattus norvegicus [8]): 2040 ng·h/mL
- Tmax (Rattus norvegicus [9]): 42 min
- Cmax (Rattus norvegicus [10]): 11050 ng/mL
- Drug metabolism (Plasma [11]): Metabolite_Detected
- AUCt (Rattus norvegicus [12]): 6500 ng·h/mL
- Cmax (Rattus norvegicus [13]): 20500 ng/mL
- Tmax (Rattus norvegicus [14]): 84 min
- Tmax (Rattus norvegicus [15]): 42 min
- Tmax (Rattus norvegicus [16]): 42 min
- Cmax (Rattus norvegicus [17]): 742 ng/mL
- AUCt (Rattus norvegicus [18]): 15950 ng·h/mL
- dose excreted [19]: 64%
- bioavailability [20]: ≤ 30%
- Tmax (Rattus norvegicus [21]): 126 min

- Drug metabolism (Plasma [22]): Metabolite_Detected
- Drug metabolism (Plasma [23]): Metabolite_Detected
- Drug metabolism (Rattus norvegicus [1]): Metabolite_Detected
- Drug metabolism (Rattus norvegicus [2]): Metabolite_Detected
Structure (SMILES): O=C(Nc1ncc(Cl)s1)c1ccccc1O[C@@H]1O[C@H](C(=O)O)[C@@H](O)[C@H](O)[C@H]1O

Structure (SMILES): CC(C)[C@H](N)C(=O)Oc1ccccc1C(=O)Nc1ncc([N+](=O)[O-])s1
- Drug metabolism [24]: 20%
